# Results published in ChEMBL document CHEMBL1141286, “Benzochromenones from the marine crinoid Comantheria rotula inhibit hypoxia-inducible factor-1 (HIF-1) in cell-based reporter assays and differentially suppress the growth of certain tumor cell lines” (J Nat Prod, 2007).
# The source made the active and inactive calls. The rule behind the calls is not given here.
# Experiments:
# KM12 = experiment: Growth inhibition of human KM12 cells; type: functional
# SNB-75 = experiment: Growth inhibition of human SNB75 cells; type: functional
# HT-29 = experiment: Growth inhibition of human HT29 cells; type: functional
# MOLT-4 = experiment: Growth inhibition of human MOLT4 cells; type: functional
# PC-3 = experiment: Growth inhibition of human PC3 cells; type: functional
# HOP-62 = experiment: Growth inhibition of human HOP62 cells; type: functional
# NCI-H460 = experiment: Growth inhibition of human NCI-H460 cells; type: functional
# ACHN = experiment: Growth inhibition of human ACHN cells; type: functional
# SF-268 = experiment: Growth inhibition of human SF268 cells; type: functional
# NCI-H226 = experiment: Growth inhibition of human NCI-H226 cells; type: functional
# UACC-62 = experiment: Growth inhibition of human UACC62 cells; type: functional
# MCF7 = experiment: Growth inhibition of human MCF7 cells; type: functional
# [1] = Inhibition of 1,10-phenanthroline-induced HIF1 activation in T47D cells by TK-luciferase assay; type: cell-based; conditions: Homo sapiens
# In short: (§1)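 HIF-1 reporter (pHRE-TK-Luc) assays in transfected PC-3 or T47D cells; HIF-1 induced by hypoxia or by the hypoxia mimetic 1,10-phenanthroline (10 μM); compounds at half-log concentrations; luciferase activity measured; IC50 from experiments in triplicate.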
# [2] = Inhibition of HIF1 activation in PC3 cells by TK-luciferase assay; type: cell-based; conditions: Homo sapiens, PC-3; in short: as §1
# Malme-3M = experiment: Growth inhibition of human MALME-3M cells; type: functional
# SNB-19 = experiment: Growth inhibition of human SNB19 cells; type: functional
# Hs-578T = experiment: Growth inhibition of human HS578T cells; type: functional
# [3] = molecular target: Hypoxia inducible factors; HIF-1-alpha, HIF-2-alpha (Homo sapiens, UniProt Q16665+Q99814); experiment: Inhibition of HIF1 activation in human T47D cells by TK-luciferase assay; type: cell-based; in short: as §1
# MDA-MB-435 = experiment: Growth inhibition of human MDA-MB-435 cells; type: functional
# [4] = Growth inhibition of human OVACAR3 cells; type: functional
# UO-31 = experiment: Growth inhibition of human UO31 cells; type: functional
# CCRF-CEM = experiment: Growth inhibition of human CCRF-CEM cells; type: functional
# TK-10 = experiment: Growth inhibition of human TK10 cells; type: functional
# T47D [5] = experiment: Growth inhibition of human T47D cells; type: functional
# SK-MEL-5 = experiment: Growth inhibition of human SK-MEL5 cells; type: functional
# RXF 393 = experiment: Growth inhibition of human RXF393 cells; type: functional
# A498 = experiment: Growth inhibition of human A498 cells; type: functional
# COLO 205 = experiment: Growth inhibition of human COLO205 cells; type: functional
# NCI-H522 = experiment: Growth inhibition of human NCI-H522 cells; type: functional
# SF-295 = experiment: Growth inhibition of human SF295 cells; type: functional
# SK-MEL-28 = experiment: Growth inhibition of human SK-MEL28 cells; type: functional
# UACC-257 = experiment: Growth inhibition of human UACC257 cells; type: functional
# OVCAR-4 = experiment: Growth inhibition of human OVACAR4 cells; type: functional
# CAKI-1 = experiment: Growth inhibition of human CAKI1 cells; type: functional
# HCT-116 = experiment: Growth inhibition of human HCT116 cells; type: functional
# HCC 2998 = experiment: Growth inhibition of human HCC2998 cells; type: functional
# SR = experiment: Growth inhibition of human SR cells; type: functional
# T47D [6] = experiment: Inhibition of 1,10-phenanthroline-induced VEGF protein secretion in human T47D cells at 10 uM after 16 hrs by ELISA; type: functional, cell-based
# In short: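 T47D cells stimulated with 1,10-phenanthroline, compound at 10 μM; secreted VEGF in conditioned media by ELISA, normalized to cell-lysate protein.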
# HL-60 = experiment: Growth inhibition of human HL60 cells; type: functional
# SN12C = experiment: Growth inhibition of human SN12C cells; type: functional
# [7] = read-out: Log LC50 (the source's name) (converted)
compound,measurement,setting,value
CCCc1cc(=O)c2c(OC)c3c(OC)cc(O)c(Oc4c(O)cc(OC)c5c(OC)c6c(=O)cc(CCC)oc6cc45)c3cc2o1,GI50,KM12,13.8 µM
same,CC50,KM12; [7],69.2 µM
same,TGI,KM12; read-out: Log TGI (converted),30.9 µM
same,GI50,SNB-75,2.95 µM
same,LC50,SNB-75,30.2 µM
same,TGI,SNB-75; read-out: Log TGI (converted),8.71 µM
same,GI50,HT-29,13.2 µM
same,CC50,HT-29; [7],79.4 µM
same,TGI,HT-29; read-out: Log TGI (converted),32.4 µM
same,GI50,MOLT-4,3.24 µM
same,CC50,MOLT-4; [7],97.7 µM
same,TGI,MOLT-4; read-out: Log TGI (converted),11.5 µM
same,GI50,PC-3,6.31 µM
same,LC50,PC-3,46.8 µM
same,TGI,PC-3; read-out: Log TGI (converted),20 µM
same,GI50,HOP-62,2.57 µM
same,CC50,HOP-62; [7],28.2 µM
same,TGI,HOP-62; read-out: Log TGI (converted),8.13 µM
same,GI50,NCI-H460,10.7 µM
same,CC50,NCI-H460; [7],89.1 µM
same,TGI,NCI-H460; read-out: Log TGI (converted),30.9 µM
same,GI50,ACHN,7.08 µM
same,CC50,ACHN; [7],45.7 µM
same,TGI,ACHN; read-out: Log TGI (converted),20 µM
same,GI50,SF-268,12.6 µM
same,LC50,SF-268,66.1 µM
same,TGI,SF-268; read-out: Log TGI (converted),28.8 µM
same,GI50,NCI-H226,16.2 µM
same,CC50,NCI-H226; [7],79.4 µM
same,TGI,NCI-H226; read-out: Log TGI (converted),35.5 µM
same,GI50,UACC-62,4.9 µM
same,"LC50 (lethal concentration, 50% cell kill)",UACC-62,41.7 µM
same,TGI,UACC-62; read-out: Log TGI (converted),17 µM
same,GI50,MCF7,3.31 µM
same,LC50,MCF7,100 µM
same,TGI,MCF7; read-out: Log TGI (converted),10 µM
same,IC50,[1],0.8 µM
same,IC50,[2],10 µM
same,GI50,Malme-3M,7.41 µM
same,CC50,Malme-3M; [7],49 µM
same,TGI,Malme-3M; read-out: Log TGI (converted),20.4 µM
same,GI50,SNB-19,15.8 µM
same,LC50,SNB-19,55 µM
same,TGI,SNB-19; read-out: Log TGI (converted),29.5 µM
same,GI50,Hs-578T,5.89 µM
same,LC50,Hs-578T,100 µM
same,TGI,Hs-578T; read-out: Log TGI (converted),69.2 µM
same,IC50,[3],7.3 µM
same,GI50,MDA-MB-435,2.24 µM
same,LC50,MDA-MB-435,15.8 µM
same,TGI,MDA-MB-435; read-out: Log TGI (converted),5.13 µM
same,GI50,[4],2.19 µM
same,CC50,[4]; [7],57.5 µM
same,TGI,[4]; read-out: Log TGI (converted),8.71 µM
same,GI50,UO-31,6.61 µM
same,LC50,UO-31,45.7 µM
same,TGI,UO-31; read-out: Log TGI (converted),19.5 µM
same,GI50,CCRF-CEM,2.34 µM
same,LC50,CCRF-CEM,> 100 µM
same,TGI,CCRF-CEM; read-out: Log TGI (converted),14.1 µM
same,GI50,TK-10,17 µM
same,LC50,TK-10,57.5 µM
same,TGI,TK-10; read-out: Log TGI (converted),31.6 µM
same,GI50,T47D [5],3.63 µM
same,LC50,T47D [5],91.2 µM
same,TGI,T47D [5]; read-out: Log TGI (converted),12.9 µM
same,GI50,SK-MEL-5,2.09 µM
same,LC50,SK-MEL-5,7.08 µM
same,TGI,SK-MEL-5; read-out: Log TGI (converted),3.8 µM
same,GI50,RXF 393,1.62 µM
same,LC50,RXF 393,30.2 µM
same,TGI,RXF 393; read-out: Log TGI (converted),5.62 µM
same,GI50,A498,18.2 µM
same,LC50,A498,60.3 µM
same,TGI,A498; read-out: Log TGI (converted),33.1 µM
same,GI50,COLO 205,10 µM
same,CC50,COLO 205; [7],57.5 µM
same,TGI,COLO 205; read-out: Log TGI (converted),24 µM
same,GI50,NCI-H522,6.61 µM
same,CC50,NCI-H522; [7],60.3 µM
same,TGI,NCI-H522; read-out: Log TGI (converted),21.9 µM
same,GI50,SF-295,5.13 µM
same,LC50,SF-295,50.1 µM
same,TGI,SF-295; read-out: Log TGI (converted),18.6 µM
same,GI50,SK-MEL-28,11.5 µM
same,CC50,SK-MEL-28; [7],53.7 µM
same,TGI,SK-MEL-28; read-out: Log TGI (converted),24.5 µM
same,GI50,UACC-257,3.8 µM
same,LC50,UACC-257,40.7 µM
same,TGI,UACC-257; read-out: Log TGI (converted),13.8 µM
same,GI50,OVCAR-4,2.57 µM
same,LC50,OVCAR-4,37.2 µM
same,TGI,OVCAR-4; read-out: Log TGI (converted),8.51 µM
same,GI50,CAKI-1,11 µM
same,LC50,CAKI-1,47.9 µM
same,TGI,CAKI-1; read-out: Log TGI (converted),22.9 µM
same,GI50,HCT-116,3.39 µM
same,CC50,HCT-116; [7],34.7 µM
same,TGI,HCT-116; read-out: Log TGI (converted),11.5 µM
same,GI50,HCC 2998,13.5 µM
same,CC50,HCC 2998; [7],56.2 µM
same,TGI,HCC 2998; read-out: Log TGI (converted),27.5 µM
same,GI50,SR,2.88 µM
same,CC50,SR; [7],77.6 µM
same,TGI,SR; read-out: Log TGI (converted),7.08 µM
same,Activity,T47D [6],inactive
same,GI50,HL-60,3.89 µM
same,LC50,HL-60,79.4 µM
same,TGI,HL-60; read-out: Log TGI (converted),11.2 µM
same,GI50,SN12C,2.09 µM
same,LC50,SN12C,14.1 µM
same,TGI,SN12C; read-out: Log TGI (converted),4.79 µM
